In brackets after ≈: the same amount, converted by molar mass. Activity calls are given as the source filed them. The calls are words filed in the database; no cut-off is given here.
Experiments:
Staphylococcus aureus [1] = test: Antibacterial activity against Staphylococcus aureus ATTC 25923 at MIC after 3 to 4 days by disc diffusion method; format: functional
Outline: (§1)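 Agar well diffusion: seeded agar plates dried 1 h at 37 °C, wells punched and filled with test compound at MIC level in DMSO; DMSO solvent control. Plates in triplicate, kept at 37 °C for 3–4 days; zone of inhibition read.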

Aspergillus fumigatus [2] = test: Antifungal activity against Aspergillus fumigatus NCIM 902 at MIC after 3 to 4 days; format: functional
[3] = tested on: Trichophyton mentagrophytes; test: Antifungal activity against recultured Trichophyton mentagrophytes by serial plate dilution method; format: functional
Klebsiella pneumoniae [4] = test: Antibacterial activity against recultured Klebsiella pneumoniae after 16 to 18 hrs by serial dilution method; format: functional
Outline: (§2)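 Serial drug dilutions in Mueller-Hinton broth adjusted to pH 5.0 with phosphate buffer, inoculated with standardized bacterial suspension, incubated 16–18 h at 37 °C; MIC taken as lowest concentration without conspicuous growth.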

Aspergillus fumigatus [5] = test: Antifungal activity against Aspergillus fumigatus NCIM 902 by serial plate dilution method; format: functional
Mus musculus [6] = test: Analgesic activity Wistar albino mouse assessed as tail withdrawal latency time at 100 mg/kg, po administered by intragastric tube after 120 mins (reference value: 1.363 +/- 0.1297 sec); format: functional
Aspergillus flavus [7] = test: Antifungal activity against Aspergillus flavus NCIM 524 at MIC after 3 to 4 days; format: functional
Escherichia coli [8] = test: Antibacterial activity against Escherichia coli ATTC 25922 after 16 to 18 hrs by serial dilution method; format: functional; outline: as §2
Aspergillus flavus [9] = test: Antifungal activity against Aspergillus flavus NCIM 524 by serial plate dilution method; format: functional
Mus musculus [10] = test: Analgesic activity Wistar albino mouse assessed as tail withdrawal latency time at 100 mg/kg, po administered by intragastric tube after 180 mins (reference value: 1.363 +/- 0.1297 sec); format: functional
Mus musculus [11] = test: Analgesic activity Wistar albino mouse assessed as tail withdrawal latency time at 100 mg/kg, po administered by intragastric tube after 60 mins (reference value: 1.363 +/- 0.1297 sec); format: functional
[12] = tested on: Trichophyton mentagrophytes; test: Antifungal activity against recultured Trichophyton mentagrophytes at MIC after 3 to 4 days; format: functional
Pseudomonas aeruginosa [13] = test: Antibacterial activity against Pseudomonas aeruginosa ATTC 27853 at MIC after 3 to 4 days by disc diffusion method; format: functional; outline: as §1
Pseudomonas aeruginosa [14] = test: Antibacterial activity against Pseudomonas aeruginosa ATTC 27853 after 16 to 18 hrs by serial dilution method; format: functional; outline: as §2
Escherichia coli [15] = test: Antibacterial activity against Escherichia coli ATTC 25922 at MIC after 3 to 4 days by disc diffusion method; format: functional; outline: as §1
Talaromyces marneffei [16] = test: Antifungal activity against recultured Penicillium marneffei by serial plate dilution method; format: functional
Talaromyces marneffei [17] = test: Antifungal activity against recultured Penicillium marneffei at MIC after 3 to 4 days; format: functional
Staphylococcus aureus [18] = test: Antibacterial activity against Staphylococcus aureus ATTC 25923 after 16 to 18 hrs by serial dilution method; format: functional; outline: as §2
Klebsiella pneumoniae [19] = test: Antibacterial activity against recultured Klebsiella pneumoniae at MIC after 3 to 4 days by disc diffusion method; format: functional; outline: as §1
Rattus norvegicus = test: Antiinflammatory activity rat assessed as reduction of carrageenan-induced paw oedema at 100 mg/kg, po administered 30 mins before carrageenan challenge measured after 60 to 180 mins; format: functional, organism-based; parameters: dose 100 mg/kg
Outline: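 Rats randomly assigned, 100 mg/kg orally as suspension in 1% carboxymethyl cellulose, 30 min before carrageenan injected into right hind paw. Paw thickness measured with vernier callipers at 60, 120 and 180 min. Diclofenac reference; mean ± SEM, n = 6, vs vehicle control.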

Row | Structure (SMILES) | diameter of the inhibition zone (DIZ) (Staphylococcus aureus [1]) [mm] | diameter of the inhibition zone (DIZ) (Aspergillus fumigatus [2]) [mm] | MIC [3] [µM] | MIC (Klebsiella pneumoniae [4]) [µM] | MIC (Aspergillus fumigatus [5]) [µM] | Time (Mus musculus [6]) [s] | diameter of the inhibition zone (DIZ) (Aspergillus flavus [7]) [mm] | MIC (Escherichia coli [8]) [µM] | MIC (Aspergillus flavus [9]) [µM] | Time (Mus musculus [10]) [s] | Time (Mus musculus [11]) [s] | diameter of the inhibition zone (DIZ) [12] [mm] | diameter of the inhibition zone (DIZ) (Pseudomonas aeruginosa [13]) [mm] | MIC (Pseudomonas aeruginosa [14]) [µM] | diameter of the inhibition zone (DIZ) (Escherichia coli [15]) [mm] | MIC (Talaromyces marneffei [16]) [µM] | diameter of the inhibition zone (DIZ) (Talaromyces marneffei [17]) [mm] | MIC (Staphylococcus aureus [18]) [µM] | diameter of the inhibition zone (DIZ) (Klebsiella pneumoniae [19]) [mm] | Activity (Rattus norvegicus)
1 | COc1ccc(Br)c(-c2nnc3sc(-c4ccccc4)nn23)c1 | 11 | 11 | 32.3 (≈ 12.5 µg/mL) | 32.3 (≈ 12.5 µg/mL) | 32.3 (≈ 12.5 µg/mL) | 2.125 | 11 | 32.3 (≈ 12.5 µg/mL) | 32.3 (≈ 12.5 µg/mL) | 2.5 | 1.963 | 11 | 11 | 32.3 (≈ 12.5 µg/mL) | 11 | 16.1 (≈ 6.25 µg/mL) | 16 | 32.3 (≈ 12.5 µg/mL) | 11 | 
2 | COc1ccc(C2Nn3c(nnc3-c3cc(OC)ccc3Br)S2)c(OC)c1 (centres undefined) | 11 | 11 | 27.8 (≈ 12.5 µg/mL) | 13.9 (≈ 6.25 µg/mL) | 27.8 (≈ 12.5 µg/mL) | 2.642 | 11 | 13.9 (≈ 6.25 µg/mL) | 27.8 (≈ 12.5 µg/mL) | 2.492 | 2.39 | 11 | 16 | 13.9 (≈ 6.25 µg/mL) | 16 | 13.9 (≈ 6.25 µg/mL) | 16 | 27.8 (≈ 12.5 µg/mL) | 16 | Active
3 | CC1(C)S[C@@H]2[C@H](NC(=O)[C@H](N)c3ccccc3)C(=O)N2[C@H]1C(=O)O [AMPICILLIN] | 22 |  |  | 17.9 (≈ 6.25 µg/mL) |  |  |  | 17.9 (≈ 6.25 µg/mL) |  |  |  |  | 25 | 17.9 (≈ 6.25 µg/mL) | 30 |  |  | 4.46 (≈ 1.56 µg/mL) | 23 | 
4 | CCC(C)n1ncn(-c2ccc(N3CCN(c4ccc(OCC5COC(Cn6cncn6)(c6ccc(Cl)cc6Cl)O5)cc4)CC3)cc2)c1=O (centres undefined) [ITRACONAZOLE] |  | 23 | 8.86 (≈ 6.25 µg/mL) |  | 8.86 (≈ 6.25 µg/mL) |  | 25 |  | 8.86 (≈ 6.25 µg/mL) |  |  | 30 |  |  |  | 2.21 (≈ 1.56 µg/mL) | 22 |  |  | 
5 | COc1ccc(Br)c(-c2nnc3sc(-c4cc(C)cc(C)c4)nn23)c1 | 11 | 16 | 15.1 (≈ 6.25 µg/mL) | 15.1 (≈ 6.25 µg/mL) | 15.1 (≈ 6.25 µg/mL) | 2.075 | 16 | 15.1 (≈ 6.25 µg/mL) | 15.1 (≈ 6.25 µg/mL) | 2.238 | 2.175 | 16 | 16 | 15.1 (≈ 6.25 µg/mL) | 16 | 30.1 (≈ 12.5 µg/mL) | 11 | 30.1 (≈ 12.5 µg/mL) | 16 | 
6 | COc1ccc(Br)c(-c2nnc3sc(-c4ccc(I)cc4I)nn23)c1 | 11 | 11 | 19.6 (≈ 12.5 µg/mL) | 19.6 (≈ 12.5 µg/mL) | 19.6 (≈ 12.5 µg/mL) | 2.088 | 11 | 19.6 (≈ 12.5 µg/mL) | 19.6 (≈ 12.5 µg/mL) | 2.225 | 2.038 | 11 | 11 | 19.6 (≈ 12.5 µg/mL) | 11 | 19.6 (≈ 12.5 µg/mL) | 11 | 19.6 (≈ 12.5 µg/mL) | 11 | 
7 | COc1ccc(Br)c(-c2nnc3sc(-c4ccc(C)cc4)nn23)c1 | 16 | 11 | 15.8 (≈ 6.32 µg/mL) | 15.8 (≈ 6.32 µg/mL) | 31.1 (≈ 12.5 µg/mL) | 2.681 | 11 | 15.8 (≈ 6.32 µg/mL) | 31.1 (≈ 12.5 µg/mL) | 2.47 | 2.384 | 16 | 11 | 31.1 (≈ 12.5 µg/mL) | 16 | 31.1 (≈ 12.5 µg/mL) | 11 | 15.8 (≈ 6.32 µg/mL) | 16 | Active
8 | CC(C)=CCN1CC[C@]2(C)c3cc(O)ccc3C[C@H]1[C@H]2C [(+)-PENTAZOCINE] |  |  |  |  |  | 6.863 |  |  |  | 7.025 | 7.075 |  |  |  |  |  |  |  |  | 
9 | COc1ccc(Br)c(-c2nnc3n2NC(c2ccc(-c4ccccc4)cc2)S3)c1 (centres undefined) | 11 | 11 | 26.9 (≈ 12.5 µg/mL) | 13.4 (≈ 6.25 µg/mL) | 26.9 (≈ 12.5 µg/mL) | 2.067 | 16 | 26.9 (≈ 12.5 µg/mL) | 13.4 (≈ 6.25 µg/mL) | 2.455 | 2.102 | 11 | 11 | 26.9 (≈ 12.5 µg/mL) | 11 | 26.9 (≈ 12.5 µg/mL) | 11 | 26.9 (≈ 12.5 µg/mL) | 16 | 
10 | COc1ccc(Br)c(-c2nnc3n2NC(c2ccccc2)S3)c1 (centres undefined) | 11 | 16 | 12.5 (≈ 4.87 µg/mL) | 32.1 (≈ 12.5 µg/mL) | 6.25 (≈ 2.43 µg/mL) | 3.46 | 11 | 16.1 (≈ 6.25 µg/mL) | 12.5 (≈ 4.87 µg/mL) | 3.391 | 3.181 | 11 | 11 | 32.1 (≈ 12.5 µg/mL) | 16 | 6.25 (≈ 2.43 µg/mL) | 16 | 32.1 (≈ 12.5 µg/mL) | 11 | 

Reference: ChEMBL document CHEMBL1955832, “Facile synthesis, characterization and pharmacological activities of 3,6-disubstituted 1,2,4-triazolo[3,4-b][1,3,4]thiadiazoles and 5,6-dihydro-3,6-disubstituted-1,2,4-triazolo[3,4-b][1,3,4]thiadiazoles” (2012)
